Measured values of several laboratories.
Lines come from different studies, so protocols differ.
Target: Mitogen-activated protein kinase kinase kinase kinase 4 (MAP4K4, Homo sapiens, UniProt O95819)

| SMILES | assay | setting | remaining binding |
| --- | --- | --- | --- |
| C[C@H](c1cccc(C#N)c1)n1cc(Cl)cc(C(N)=O)c1=N | cell-free assay, competition with immobilised ligand | 1 µM | 100% |
| FC(F)(F)Oc1cccc(-c2cnc3ccc(-c4ccncc4)nn23)c1 | cell-free assay, competition with immobilised ligand | 5 µM | 49% |
| CC1CCCN1c1nccc(-c2cnn3ncccc23)n1 (stereo not drawn) | binding | 1 µM | 100% |
| C=CC(=O)N1CCC(C(=O)NCC(=O)N2CCN(c3nc(-c4cnc(N)nc4C(F)F)nc(N4CCOCC4)n3)CC2)CC1 | binding, competition with immobilised ligand | 1 µM | 80% |
| C[C@@H](c1ccc(-n2cnc3c(N)ncnc32)cc1)N1CCc2nn(C)c(Cc3ccccc3)c2C1=O | binding, competition with immobilised ligand | 0.1 µM | 97% |
| Cc1cnc(Nc2ccc(C(=O)N3CCC(N4CCCC4)CC3)cc2)nc1-c1cc2ccccc2s1 | binding, competition with immobilised ligand | 1 µM | 67% |
| N[C@H]1CCN(c2nccc(-c3cnn4ncccc34)n2)C1 | binding | 1 µM | 100% |
| FC(F)(F)c1ccc2c(c1)nc(-c1cccnc1)n2C1CC1 | cell-free assay, competition with immobilised ligand | 1 µM | 100% |
| C[C@H]1CCN(c2nccc(-c3cnn4ncccc34)n2)C1 | binding | 1 µM | 98% |
| O=C(NS(=O)(=O)c1ccc(NCC2CCOCC2)c([N+](=O)[O-])c1)c1ccc(N2CCN(Cc3ccc(C(F)(F)F)cc3-c3ccc(Cl)cc3)CC2)cc1Oc1cnc2[nH]ccc2c1 | cell-free assay, competition with immobilised ligand | 1 µM | 95% |
| COc1cnc(Nc2cccc(S(N)(=O)=O)c2)nc1N1CCN(c2ccccc2)CC1 | binding, competition with immobilised ligand | 1 µM | 87% |
| Cc1cnn2ncc(-c3ccnc(N(C)C)n3)c2c1 | binding | 1 µM | 100% |
| CCCOc1ccc([C@H]2[C@H](C(=O)O)[C@@H](c3ccc4c(c3)OCO4)CN2CC(=O)Nc2c(CC)cccc2CC)cc1 | cell-free assay, competition with immobilised ligand | 1 µM | 90% |
| c1cncc(-c2cccc(Nc3nccc(NC4CCCCC4)n3)c2)c1 | binding, competition with immobilised ligand | 10 µM | 26% |
| O=C(NCC1CCOCC1)c1n[nH]cc1NC(=O)c1c(F)cccc1F | binding, competition with immobilised ligand | 1 µM | 91% |
| O=C(NCCCN1CCOCC1)c1ccc(Nc2nccc(-c3cc4ccccc4s3)n2)cc1 | binding, competition with immobilised ligand | 1 µM | 100% |
| CC(=O)N1CCC(c2ccc(C(=O)NC(=N)N)cc2C(F)(F)F)CC1 | cell-free assay, competition with immobilised ligand | 1 µM | 100% |
| COc1ccnn2ncc(-c3ccnc(N(C)C)n3)c12 | binding | 1 µM | 93% |
| O=C(c1ccc(Nc2ncc(Cl)c(-c3ccc(Cl)s3)n2)cc1)N1CCC(N2CCCC2)CC1 | binding, competition with immobilised ligand | 1 µM | 26% |
| CN(C)c1ncc(F)c(-c2cnn3ncccc23)n1 | binding | 1 µM | 100% |
| CS(=O)(=O)NCC[C@H](NC(=O)c1cncc2c1cnn2-c1ccc(F)cc1)c1ccnc(S(C)(=O)=O)c1 | cell-free assay, competition with immobilised ligand | 1 µM | 86% |
